The source of these data is ChEMBL document CHEMBL1275497, “Genetic and structural insights into the dissemination potential of the extremely broad-spectrum class A beta-lactamase KPC-2 identified in an Escherichia coli strain and an Enterobacter cloacae strain isolated from the same patient in France” (2008).

Values after ≈ are worked out from the molar mass of the structure shown. Where only a bound is given, the exact number is not on record here.

As usually defined, the MIC is the lowest concentration that inhibits growth of the organism. By Km is commonly meant the substrate concentration at which the rate is half of its maximum. What is called kcat is the maximal rate divided by the concentration of active sites.

Test [1] deals with Escherichia coli. The test is described as follows: Antimicrobial activity against blaKPC-2 and blaTEM-1 producing Escherichia coli 2138 by Etest method. The test is classed as functional.
The test system of test [2] is Escherichia coli. Nature of the test: Antimicrobial activity against Escherichia coli TOP10 harboring blaKPC-2 and blaTEM-1 gene by Etest method. In kind it is functional. Summed up: (§1)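 Strain is an E. coli Top10 transformant obtained by electroporation of plasmid DNA extracted from E. coli 2138. MICs were read by Etest.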
The test system of test [3] is Escherichia coli. The test is described as follows: Antimicrobial activity against Escherichia coli TOP10 by Etest method. In kind it is functional.
The test system of test [4] is Enterobacter cloacae. The test is described as follows: Antimicrobial activity against blaKPC-2, blaKLUC-2 and blaTEM-1 producing Enterobacter cloacae 7506 by Etest method. In kind it is functional.
In test [5] the test system is Escherichia coli. Nature of the test: Antimicrobial activity against Escherichia coli J53 harboring blaKPC-2 and blaTEM-1 by Etest method. In kind it is functional. Summed up:
(§2)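 Strain is an E. coli J53 (rifampin-resistant) transconjugant from E. cloacae 7506. Donor and recipient were mixed at 1:1 and 4:1, shaken in brain heart infusion at 37°C for 3 h, then held on a filter on BHI agar for 18 h at 37°C. Transconjugants were selected on LB agar with ampicillin 100 µg/ml, ticarcillin 50 µg/ml and rifampin 1000 µg/ml. MICs were read by Etest.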

The test system of test [6] is Escherichia coli. The test is described as follows: Antimicrobial activity against Escherichia coli J53 by Etest method. The test is classed as functional.
Test [7] concerns Escherichia coli. The test is described as follows: Activity of Escherichia coli 2138 beta-lactamase KPC-2 by spectrophotometry. Put shortly: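 KPC-2 was expressed in E. coli BL21(DE3) grown in LB with 50 µg/ml kanamycin and induced with 0.4 mM IPTG. It was purified by Q Sepharose, then Bioscale S cation exchange with a 0–1 M NaCl gradient in 40 mM Bis-Tris pH 5.9, then Superdex 75. Km and kcat were measured spectrophotometrically at 37°C in 50 mM phosphate buffer, pH 7.0, using previously described absorption coefficients.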

Test [8] deals with Escherichia coli. Nature of the test: Antimicrobial activity against blaKPC-2 and blaTEM-1 producing Escherichia coli 2138 by Etest method in presence of beta-lactamase inhibitor Tazobactam. In kind it is functional.
Test [9] has as its system Escherichia coli. Nature of the test: Antimicrobial activity against Escherichia coli J53 by Etest method in presence of beta-lactamase inhibitor Tazobactam. The test is classed as functional.
Test [10] relates to Escherichia coli. The test is described as follows: Antimicrobial activity against Escherichia coli TOP10 harboring blaKPC-2 and blaTEM-1 gene by Etest method in presence of beta-lactamase inhibitor Tazobactam. In kind it is functional. Put shortly:
as §1

Test [11] relates to Escherichia coli. Nature of the test: Antimicrobial activity against Escherichia coli TOP10 by Etest method in presence of beta-lactamase inhibitor Tazobactam. The test is classed as functional.
Test [12] deals with Enterobacter cloacae. Nature of the test: Antimicrobial activity against blaKPC-2, blaKLUC-2 and blaTEM-1 producing Enterobacter cloacae 7506 by Etest method in presence of beta-lactamase inhibitor Tazobactam. In kind it is functional.
The test system of test [13] is Escherichia coli. Nature of the test: Antimicrobial activity against Escherichia coli J53 harboring blaKPC-2 and blaTEM-1 gene by Etest method in presence of beta-lactamase inhibitor Tazobactam. The test is classed as functional. Summed up:
as §2

The test system of test [14] is Escherichia coli. Nature of the test: Antimicrobial activity against blaKPC-2 producing Escherichia coli DH5alpha by Etest method. The settings on record: DH5[alpha].
Test [15] relates to Escherichia coli. The test is described as follows: Antimicrobial activity against blaKPC-2 and blaTEM-1 Escherichia coli 2138 by Etest method in presence of beta-lactamase inhibitor clavulanic acid. The test is classed as functional. Summed up: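 MIC read by Etest on the clinical E. coli isolate recovered from a patient hospitalized in France.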
Test [16] concerns Escherichia coli. The test is described as follows: Antimicrobial activity against Escherichia coli TOP10 harboring blaKPC-2 and blaTEM-1 gene by Etest method in presence of beta-lactamase inhibitor clavulanic acid. In kind it is functional. Summed up: (§3)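 MIC by Etest on E. coli Top10 host and its transformants. Transformants were obtained by electroporating plasmid DNA extracted from the clinical E. coli isolate.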

Test [17] relates to Escherichia coli. Nature of the test: Antimicrobial activity against Escherichia coli TOP10 by Etest method in presence of beta-lactamase inhibitor clavulanic acid. The test is classed as functional. Summed up: as §3
The subject of test [18] is Enterobacter cloacae. Nature of the test: Antimicrobial activity against blaKPC-2, blaKLUC-2 and blaTEM-1 producing Enterobacter cloacae 7506 by Etest method in presence of beta-lactamase inhibitor clavulanic acid. In kind it is functional.
Test [19] relates to Escherichia coli. Nature of the test: Antimicrobial activity against Escherichia coli J53 harboring blaKPC-2 and blaTEM-1 gene by Etest method in presence of beta-lactamase inhibitor clavulanic acid. The test is classed as functional. Put shortly: (§4)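 MIC by Etest on E. coli J53 (Rifr) recipient and its transconjugants. Transconjugants came from liquid and solid mating at 1:1 and 4:1 recipient:donor ratios in brain heart infusion (37°C, 3 h), then filter mating for 18 h at 37°C. Selection was on LB agar with ampicillin (100 µg/ml), ticarcillin (50 µg/ml) and rifampin (1000 µg/ml).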

The test system of test [20] is Escherichia coli. Nature of the test: Antimicrobial activity against Escherichia coli J53 by Etest method in presence of beta-lactamase inhibitor clavulanic acid. The test is classed as functional. Summed up: as §4

Consider `C[C@@H](O)[C@H]1C(=O)N2C(C(=O)O)=C(SCCNC=N)C[C@H]12` [IMIPENEM ANHYDROUS], for which the MIC turned out to be 3 µg/mL (≈ 10 µM) in the test on Escherichia coli [1]; 1.5 µg/mL (≈ 5.01 µM) with Escherichia coli [2]; 0.19 µg/mL (≈ 0.635 µM) against Escherichia coli [3]; 3 µg/mL (≈ 10 µM) against Enterobacter cloacae [4]; 0.5 µg/mL (≈ 1.67 µM) with Escherichia coli [5]; 0.094 µg/mL (≈ 0.314 µM) against Escherichia coli [6]. The Km in the test with Escherichia coli [7] was 88 µM. Further, the kcat in the test with Escherichia coli [7] is 20 s⁻¹.

With `CCN1CCN(C(=O)N[C@@H](C(=O)N[C@@H]2C(=O)N3[C@@H]2SC(C)(C)[C@@H]3C(=O)O)c2ccccc2)C(=O)C1=O` [PIPERACILLIN], the MIC in the test with Escherichia coli [1] is over 256 µg/mL; in the test on Escherichia coli [2], over 256 µg/mL; against Escherichia coli [3] it was 0.75 µg/mL (≈ 1.45 µM); against Enterobacter cloacae [4], over 256 µg/mL; against Escherichia coli [5], over 256 µg/mL; in the test with Escherichia coli [6], 0.38 µg/mL (≈ 0.734 µM). The minimum inhibitory concentration (MIC) in the test on Escherichia coli [8] was over 256 µg/mL; with Escherichia coli [9], 0.38 µg/mL; in the test with Escherichia coli [10], over 256 µg/mL; in the test on Escherichia coli [11], 0.75 µg/mL; in the test with Enterobacter cloacae [12], over 256 µg/mL; in the test with Escherichia coli [13] it was over 256 µg/mL. The Km in the test with Escherichia coli [7] amounted to 51 µM. Also, the catalytic constant (kcat) in the test on Escherichia coli [7] was 40 s⁻¹.

Turning to `CC1(C)S[C@@H]2[C@H](NC(=O)[C@H](C(=O)O)c3ccsc3)C(=O)N2[C@H]1C(=O)O` [TICARCILLIN], the MIC against Escherichia coli [1] is over 256 µg/mL; against Escherichia coli [2], over 256 µg/mL; against Escherichia coli [3], 1.5 µg/mL (≈ 3.9 µM); in the test on Enterobacter cloacae [4] it was over 256 µg/mL; in the test with Escherichia coli [5], over 256 µg/mL; with Escherichia coli [6] it was 1.5 µg/mL (≈ 3.9 µM).

`CC1(C)S[C@@H]2[C@H](NC(=O)Cc3ccccc3)C(=O)N2[C@H]1C(=O)O`: in the test with Escherichia coli [7], the Km was found to be 44 µM and the kcat was 45 s⁻¹.

For `C[C@H]1[C@H](NC(=O)/C(=N\OC(C)(C)C(=O)O)c2csc(N)n2)C(=O)N1S(=O)(=O)O` [AZTREONAM], the MIC was 64 µg/mL (≈ 147 µM) in the test on Escherichia coli [1]; 24 µg/mL (≈ 55.1 µM) with Escherichia coli [2]; 0.047 µg/mL (≈ 0.108 µM) in the test with Escherichia coli [3]; 8 µg/mL (≈ 18.4 µM) against Escherichia coli [5]; under 0.016 µg/mL against Escherichia coli [6]. In addition, the Km with Escherichia coli [7] stood at 35 µM. Also, in the test with Escherichia coli [7], the kcat is 3 s⁻¹.

`CC(C)(O/N=C(\C(=O)N[C@@H]1C(=O)N2C(C(=O)[O-])=C(C[n+]3ccccc3)CS[C@H]12)c1csc(N)n1)C(=O)O` [CEFTAZIDIME]: the MIC against Escherichia coli [1] was determined as 8 µg/mL (≈ 14.6 µM); in the test on Escherichia coli [2], 6 µg/mL (≈ 11 µM); in the test with Escherichia coli [3], 0.19 µg/mL (≈ 0.348 µM); against Enterobacter cloacae [4], 32 µg/mL (≈ 58.5 µM); against Escherichia coli [5], 2 µg/mL (≈ 3.66 µM); with Escherichia coli [6], 0.064 µg/mL (≈ 0.117 µM). The minimum inhibitory concentration (MIC) in the test on Escherichia coli [14] was found to be 32 µg/mL (≈ 58.5 µM).

Regarding `CC1(C)S[C@@H]2[C@H](NC(=O)[C@H](N)c3ccc(O)cc3)C(=O)N2[C@H]1C(=O)O` [AMOXICILLIN], the MIC against Escherichia coli [1] was over 256 µg/mL; against Escherichia coli [2], over 256 µg/mL; against Escherichia coli [3] it was 3 µg/mL (≈ 8.21 µM); in the test with Enterobacter cloacae [4], over 256 µg/mL; in the test on Escherichia coli [5], over 256 µg/mL; against Escherichia coli [6], 3 µg/mL (≈ 8.21 µM). Further, the MIC in the test with Escherichia coli [15] was determined as 24 µg/mL; in the test with Escherichia coli [16], 48 µg/mL; with Escherichia coli [17], 2 µg/mL; in the test on Enterobacter cloacae [18], 96 µg/mL; with Escherichia coli [19], 16 µg/mL; in the test on Escherichia coli [20], 2 µg/mL.

Consider `CC(=O)OCC1=C(C(=O)O)N2C(=O)[C@@H](NC(=O)Cc3cccs3)[C@H]2SC1`, for which, in the test on Escherichia coli [7], the Km was 141 µM and the kcat came out at 106 s⁻¹.

As for `CO/N=C(\C(=O)N[C@@H]1C(=O)N2C(C(=O)O)=C(COC(C)=O)CS[C@H]12)c1csc(N)n1` [CEFOTAXIME], the MIC was 16 µg/mL (≈ 35.1 µM) in the test on Escherichia coli [1]; 12 µg/mL (≈ 26.3 µM) in the test on Escherichia coli [2]; 0.047 µg/mL (≈ 0.103 µM) with Escherichia coli [3]; over 32 µg/mL with Enterobacter cloacae [4]; 4 µg/mL (≈ 8.78 µM) in the test with Escherichia coli [5]; 0.032 µg/mL (≈ 0.0703 µM) with Escherichia coli [6]. For the same compound, the Km in the test on Escherichia coli [7] came out at 174 µM. In addition, the kcat in the test with Escherichia coli [7] came out at 66 s⁻¹.

`CO/N=C(\C(=O)N[C@@H]1C(=O)N2C(C(=O)O)=C(COC(N)=O)CS[C@H]12)c1ccco1`: in the test on Escherichia coli [7], the Km turned out to be 160 µM and the turnover number (kcat) came to 66 s⁻¹.

For `CO/N=C(\C(=O)N[C@@H]1C(=O)N2C(C(=O)[O-])=C(C[n+]3cccc4c3CCC4)CS[C@H]12)c1csc(N)n1`, in the test with Escherichia coli [7], the Km came out at 251 µM and the kcat was 12 s⁻¹.

On to `CC1(C)S[C@@H]2[C@H](NC(=O)[C@H](N)c3ccccc3)C(=O)N2[C@H]1C(=O)O`, for which, in the test on Escherichia coli [7], the Km was 29 µM and the kcat was 20 s⁻¹.
